Source: PubChem BioAssay
Active and inactive are the calls of the source. Cut-off read from the data, not from the text of the source, unless noted: active = inhibition above about 30%; inactive = the rest.

Key:
[1] = HUVEC growth inhibition – cell-based, human, primary screen (AID 575;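 active = viability at or below 30% in both replicate assays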;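 note: 100% = median of untreated cell wells with 0.1% DMSO on each plate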); settings: HUVEC proliferation, CellTiter-Glo luminescence, 72 h; at 10 µM; stronger effect = lower value
Procedure, shortened: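 Test system: HUVEC primary cells. Quantity: 1250 endothelial cells in each well. Dosing: single-point 10 µM, DMSO 0.1% final. Incubation: 72 h treatment at 37 °C. Measured by: CTG luminescence. Control set: DMSO cell controls and MePR drug controls. Plate: collagen-coated 384-well format.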

[2] = H69AR cell proliferation blockers – human, duplicate replicates, primary screen (AID 580;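 active = viability at or under a set limit in both replicates, limit being median viability minus 3 SD, cut at about 48% in these data, passing the limit was not always enough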;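 note: 100% = mean luminescence of untreated wells and 0% = no signal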); settings: H69AR lung tumor cells viability, ATP luminescence, 72 h; at 10 µM; stronger effect = lower value
[3] = MRP1 drug-resistance reversers in H69AR cells – cell-based, doxorubicin co-treatment, pilot screen (AID 601;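 active = viability loss from added drug above about 55%, and viability with drug at most 40%, in both replicates, limit read from the data, passing the limit was not always enough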); settings: CellTiter-Glo, 72 h, at 10 µM; for differential viability (reversal): stronger effect = higher value
[4] = yeast transport mutant growth inhibition pilot in 384-well plates, post-Golgi transport modulator project (AID 636; in the data active = inhibition above about 31%); settings: absorbance 615 nm, about 18 h, stronger effect = higher value
[5] = growth suppression of yeast trafficking mutant, preliminary HTS, modulators of trafficking downstream of Golgi apparatus project, 1536-format plate, OD 615 nm (AID 637); settings: yeast transport mutant growth, absorbance 615 nm, 18 h; stronger effect = higher value
[6] = H69AR cells + 2 uM doxorubicin, measured here: viability with 2 uM doxorubicin, stronger effect = lower value
[7] = H69AR cells, compound alone cytotoxicity

Row | Structure (SMILES) | viability [1] | viability [2] | differential viability (reversal) ([3]; H69AR cells + 2 uM doxorubicin) | viability [3, 6] [%] | viability [3, 7] [%] | inhibition [4] | inhibition [5]
1 | CCCCOc1ccc(C(=O)Nc2ccc(N3CCN(C(=O)C(C)C)CC3)cc2)cc1 | 79.3% (inactive) | 75% (inactive) | -6.69% (inactive) | 81.7 | 75 | -3.55% (inactive) | 2.22% (inactive)
2 | O=C(Nc1ccccc1)N(Cc1cccnc1)Cc1ccco1 | 86.1% (inactive) | 96.8% (inactive) | 12.7% (inactive) | 84.1 | 96.8 | -4.74% (inactive) | 1.75% (inactive)
3 | Cc1ccc2c(COn3nnc4ccc(S(=O)(=O)N(C)C)cc43)cc(=O)oc2c1C | 79.5% (inactive) | 72.1% (inactive) | -3.53% (inactive) | 75.6 | 72.1 | -1.04% (inactive) | 2.7% (inactive)
4 | O=C(c1ncn[nH]1)N1CCN(c2nc(-c3ccccc3)cs2)CC1 | 104% (inactive) | 94.5% (inactive) | 3.58% (inactive) | 90.9 | 94.5 | -1.73% (inactive) | 9.68% (inactive)
5 | COc1ccc(C(=O)CSc2nnc(CNc3ccc(C)cc3C)o2)cc1 | 86.8% (inactive) | 82.2% (inactive) | 0.595% (inactive) | 81.6 | 82.2 | -2.76% (inactive) | 1.9% (inactive)
6 | Cc1cc(/C=c2/sc3nc4ccccc4n3c2=O)c(C)n1-c1ccccn1 | 77.6% (inactive) | 63% (inactive) | -2.23% (inactive) | 65.2 | 63 | 2.4% (inactive) | -0.48% (inactive)
7 | CCOc1ccccc1-n1c(SCC(=O)NC(C)CC)nnc1-c1ccoc1C (configuration not stated) | 82.5% (inactive) | 88.7% (inactive) | 9.12% (inactive) | 79.6 | 88.7 | -6% (inactive) | -1.75% (inactive)
8 | COc1ccccc1-n1c(C)nnc1SCC(=O)Nc1cccc(C(C)=O)c1 | 101% (inactive) | 104% (inactive) | 6.48% (inactive) | 97 | 104 | -4.4% (inactive) | 17.9% (inactive)
9 | CN1CCN(C(=O)c2ccccc2N(Cc2ccccc2)S(C)(=O)=O)CC1 | 93.3% (inactive) | 91.6% (inactive) | 6.72% (inactive) | 84.9 | 91.6 | -6.1% (inactive) | -6.35% (inactive)
10 | c1ccc2c(c1)C(=Nn1cnnc1)c1ccccc1-2 | 92.3% (inactive) | 92.4% (inactive) | -4.35% (inactive) | 96.7 | 92.4 | -0.39% (inactive) | -3.02% (inactive)
11 | CCOC(=O)CCC(=O)c1c(C)oc2ccc(OC)cc12 | 81.8% (inactive) | 88.4% (inactive) | -5% (inactive) | 93.4 | 88.4 | 1.04% (inactive) | 13.3% (inactive)
12 | CCC(C)(C)n1nnnc1C(c1ccccc1OC)N1CCSCC1 (configuration not stated) | 99.6% (inactive) | 90% (inactive) | 7.71% (inactive) | 82.3 | 90 | -0.78% (inactive) | -4.76% (inactive)
13 | Cc1cccc(-n2c(N)c(C(=O)N3CCN(C)CC3)sc2=S)c1 | 101% (inactive) | 92.2% (inactive) | 8.09% (inactive) | 84.2 | 92.2 | -0.39% (inactive) | -7.3% (inactive)
14 | COC(=O)C1=C(CSCc2ccco2)NC(=O)NC1c1cc(C)ccc1C (configuration not stated) | 98.4% (inactive) | 82.5% (inactive) | -9.46% (inactive) | 92 | 82.5 | -1.47% (inactive) | -1.43% (inactive)
15 | CCCn1c(SCC(=O)Nc2ccccc2C(=O)OC)nc2c1c(=O)n(C)c(=O)n2C | 94.9% (inactive) | 84.5% (inactive) | 2.33% (inactive) | 82.2 | 84.5 | -7.47% (inactive) | 3.02% (inactive)
16 | CN(C)/C=c1\sc2c(C#N)cc(C(=O)c3ccc(Br)cc3)n2c1=O | 70% (inactive) | 76.6% (inactive) | 8.66% (inactive) | 68 | 76.6 | -4.29% (inactive) | -1.59% (inactive)
17 | O=C1CNCc2[nH]c3ccccc3c2N1c1ccccc1 | 94.2% (inactive) | 94.8% (inactive) | -1.22% (inactive) | 96 | 94.8 | -3.95% (inactive) | 1.27% (inactive)
18 | Cc1ccccc1NS(=O)(=O)c1ccc(NC(=O)c2ccco2)cc1 | 90% (inactive) | 89.2% (inactive) | -0.49% (inactive) | 89.7 | 89.2 | -2.34% (inactive) | -2.38% (inactive)
19 | CCc1ccc(NC(=O)c2cc(-c3ccco3)on2)cc1 | 75.1% (inactive) | 91.3% (inactive) | -16.3% (inactive) | 108 | 91.3 | -1.45% (inactive) | -4.6% (inactive)
20 | O=C(CN1C(=O)CCS(=O)(=O)c2ccccc21)NCc1ccc(F)cc1 | 85% (inactive) | 98.4% (inactive) | 3.11% (inactive) | 95.3 | 98.4 | -5.2% (inactive) | -3.81% (inactive)
21 | Cc1cc(C)n(-c2ccc3cccc(NS(C)(=O)=O)c3n2)n1 | 14.3% (active) | 27.6% (active) | -22.8% (inactive) | 50.4 | 27.6 | -6% (inactive) | 7.46% (inactive)

Row | Structure (SMILES) | viability [1] | viability [2] | differential viability (reversal) ([3]; H69AR cells + 2 uM doxorubicin) | viability [3, 6] [%] | viability [3, 7] [%] | inhibition [4] | inhibition [5]
22 | CCOC(=O)CN(C)Cc1c[nH]c2ccccc12 | 80.4% (inactive) | 87.1% (inactive) | -11.6% (inactive) | 98.7 | 87.1 | -4.47% (inactive) | 7.14% (inactive)
23 | Cc1nnc(SCC(=O)Nc2nccs2)s1 | 95.7% (inactive) | 93% (inactive) | 1.75% (inactive) | 91.3 | 93 | -6.67% (inactive) | -2.22% (inactive)
24 | CCn1cc(/C=C(/C#N)S(=O)(=O)c2ccccc2)cn1 | 110% (inactive) | 95.3% (inactive) | 9.54% (inactive) | 85.8 | 95.3 | -7.24% (inactive) | -4.6% (inactive)
25 | Cc1cccc(-n2ncc3c(NCc4ccccn4)ncnc32)c1 | 97.5% (inactive) | 89.6% (inactive) | 1.75% (inactive) | 87.8 | 89.6 | -1.17% (inactive) | -4.6% (inactive)
26 | CCOc1ccc(C(=O)Cc2ccc3oc(C(=O)O)cc3c2)c(O)c1 | 89.4% (inactive) | 98.8% (inactive) | 10.4% (inactive) | 88.4 | 98.8 | -4.29% (inactive) | 7.62% (inactive)
27 | O=C(c1ccccc1)N1CCN(Cc2ccccc2Br)CC1 | 105% (inactive) | 92.3% (inactive) | 2.89% (inactive) | 89.4 | 92.3 | -4.53% (inactive) | -4.6% (inactive)
28 | O=C(CCn1c(=O)c2sccc2n(CC(=O)NCc2ccco2)c1=O)NCc1ccccc1 | 93.6% (inactive) | 96.9% (inactive) | 4.46% (inactive) | 92.5 | 96.9 | -0.65% (inactive) | -1.59% (inactive)
29 | CCNc1oc(COc2cccc(C)c2)nc1C#N | 101% (inactive) | 90.9% (inactive) | 13.8% (inactive) | 77.1 | 90.9 | -7.53% (inactive) | -10.3% (inactive)
30 | O=C(O)c1cnn2c1NC(c1ccc(F)cc1)CC2C(F)(F)F (configuration not stated) | 90.8% (inactive) | 97.6% (inactive) | 9.29% (inactive) | 88.3 | 97.6 | -6.32% (inactive) | 4.92% (inactive)
31 | COc1cccc(OC)c1C(=O)Nc1ccccc1N1CCCC1 | 91.1% (inactive) | 91.6% (inactive) | 6.71% (inactive) | 84.9 | 91.6 | -1.71% (inactive) | -2.86% (inactive)
32 | CCc1nnc(NC(=O)OCc2ccccc2)s1 | 106% (inactive) | 102% (inactive) | 7.5% (inactive) | 94.9 | 102 | -0.91% (inactive) | 11.4% (inactive)
33 | COC(=O)Oc1c(Br)c(=O)oc2ccccc12 | 90.8% (inactive) | 83% (inactive) | 2.87% (inactive) | 80.1 | 83 | -0.4% (inactive) | -4.13% (inactive)
34 | O=C(Oc1ccccc1)c1cccc(COC(=O)c2cnccn2)c1 | 84.9% (inactive) | 103% (inactive) | 14.2% (inactive) | 88.4 | 103 | -6.13% (inactive) | 4.13% (inactive)
35 | COc1ccc(Cl)cc1-c1n[nH]c(=S)o1 | 86.9% (inactive) | 95.5% (inactive) | 13.7% (inactive) | 81.8 | 95.5 | -6.4% (inactive) | -1.27% (inactive)
36 | CCCOc1ccc(N2C(=O)CC(NCCCN3CCC(C(N)=O)CC3)C2=O)cc1 (configuration not stated) | 121% (inactive) | 88.6% (inactive) | -3.32% (inactive) | 91.9 | 88.6 | -1.97% (inactive) | 1.27% (inactive)
37 | O=C(NC12CC3CC(CC(C3)C1)C2)N1CCN(C(=O)C2CCCO2)CC1 (configuration not stated) | 111% (inactive) | 95.6% (inactive) | 11.2% (inactive) | 84.4 | 95.6 | -7.07% (inactive) | 5.24% (inactive)
38 | CCc1c(C(=O)NCCc2ccc(OC)c(OC)c2)[nH]c(C)c1C(C)=O | 98.6% (inactive) | 87% (inactive) | 4.88% (inactive) | 82.1 | 87 | -5.2% (inactive) | 3.97% (inactive)
39 | c1ccc2c(c1)c1c3n2CCNC3CCC1 (configuration not stated) | 91.1% (inactive) | 91.4% (inactive) | 4.74% (inactive) | 86.7 | 91.4 | -4.13% (inactive) | 0% (inactive)
40 | O=c1cc(CSc2nnc(COc3ccc(Cl)cc3)o2)c2ccccc2[nH]1 | 86.8% (inactive) | 90.2% (inactive) | -2.67% (inactive) | 92.9 | 90.2 | -2.11% (inactive) | -6.67% (inactive)
41 | Nc1nc(NC(=O)c2cccs2)nn1-c1ccccc1 | 101% (inactive) | 94% (inactive) | 7.31% (inactive) | 86.7 | 94 | -6.45% (inactive) | -4.29% (inactive)
